Measured values: ChEMBL document CHEMBL1777799, “Design, synthesis, and biological evaluation of substituted hydrazone and pyrazole derivatives as selective COX-2 inhibitors: Molecular docking study” (Bioorg Med Chem, 2011)
Activity calls are given as the source filed them. No cut-off for these calls is given here.

How the values were obtained:
Rattus norvegicus [1] = assay: Antiinflammatory activity in Sprague-Dawley rat assessed as inhibition of carrageenan-induced foot paw oedema at 200 mg/kg, ip after 1 hr by plethysmometer analysis relative to control; assay type: functional; conditions: for inhibition in vivo at 200 mg/kg: route intraperitoneal
How it was run: (§1)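 Male Sprague–Dawley rats (250 g), fasted at least 16 h with water available. Compounds were given i.p. as a 1 mL suspension in 0.5% methyl cellulose; controls received vehicle. Paw volume was read by water-displacement plethysmometer before treatment and 1 and 2 h after. Activity (%) = (1 − D/C) × 100, where D and C are paw-volume changes in treated and control rats; mean ± SEM, n = 4–6.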

Rattus norvegicus [2] = assay: Antiinflammatory activity in Sprague-Dawley rat assessed as inhibition of carrageenan-induced foot paw oedema at 100 mg/kg, ip after 1 hr by plethysmometer analysis relative to control; assay type: functional; conditions: route intraperitoneal; how it was run: as §1
Rattus norvegicus [3] = assay: Antiinflammatory activity in Sprague-Dawley rat assessed as inhibition of carrageenan-induced foot paw oedema at 200 mg/kg, ip after 2 hrs by plethysmometer analysis relative to control; assay type: functional; conditions: for inhibition in vivo at 200 mg/kg: route intraperitoneal; how it was run: as §1
Rattus norvegicus [4] = assay: Antiinflammatory activity in Sprague-Dawley rat assessed as inhibition of carrageenan-induced foot paw oedema at 100 mg/kg, ip after 2 hrs by plethysmometer analysis relative to control; assay type: functional; conditions: route intraperitoneal; how it was run: as §1
Rattus norvegicus [5] = assay: Antiinflammatory activity in ip dosed Sprague-Dawley rat assessed as inhibition of carrageenan-induced foot paw oedema after 2 hrs by plethysmometer analysis; assay type: functional
How it was run: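 Rat carrageenan paw oedema: male Sprague–Dawley rats (250 g), fasted ≥16 h, dosed i.p. with a 1 mL suspension in 0.5% methyl cellulose. Paw swelling was measured by plethysmometer water displacement, and percent inhibition was taken against vehicle controls.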

[6] = target: T1, Prostaglandin G/H synthase 1 (Ovis aries, UniProt P05979); assay: Inhibition of ovine COX1 assessed as PGF2alpha production from PGH2 after 5 mins by enzyme immunoassay
T1 sequence (P05979 whole entry): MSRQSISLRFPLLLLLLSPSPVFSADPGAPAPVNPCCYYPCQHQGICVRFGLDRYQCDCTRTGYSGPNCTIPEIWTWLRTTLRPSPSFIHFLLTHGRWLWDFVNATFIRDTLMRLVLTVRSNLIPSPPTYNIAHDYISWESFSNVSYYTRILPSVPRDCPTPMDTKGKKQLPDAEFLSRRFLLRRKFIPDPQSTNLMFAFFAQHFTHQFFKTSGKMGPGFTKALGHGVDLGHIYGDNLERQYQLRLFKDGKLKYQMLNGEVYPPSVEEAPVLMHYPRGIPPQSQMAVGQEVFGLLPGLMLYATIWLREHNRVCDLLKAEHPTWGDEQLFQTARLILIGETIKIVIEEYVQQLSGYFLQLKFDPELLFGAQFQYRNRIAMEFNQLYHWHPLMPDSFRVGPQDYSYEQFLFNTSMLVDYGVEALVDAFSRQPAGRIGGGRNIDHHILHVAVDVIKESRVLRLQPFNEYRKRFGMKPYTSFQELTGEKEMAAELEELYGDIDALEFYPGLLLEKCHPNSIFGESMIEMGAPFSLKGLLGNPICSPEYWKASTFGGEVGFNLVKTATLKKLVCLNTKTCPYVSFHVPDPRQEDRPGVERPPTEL
How it was run: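 Ovine COX-1 in reaction buffer with 2 mM phenol and heme, preincubated with six test concentrations (1 mL final) for 5 min at 37 °C. Arachidonic acid was then added and the reaction stopped with 1 M HCl after 2 min. Prostanoids were reduced with stannous chloride and quantified by competitive acetylcholinesterase-tracer EIA (Ellman's reagent, 410 nm). IC50 came from concentration–inhibition curves, duplicate determinations.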

[7] = target: T2, Prostaglandin G/H synthase 1 (Ovis aries) (UniProt P05979); assay: Inhibition of ovine COX1 assessed as PGF2alpha production from PGH2 at 0.5 uM after 5 mins by enzyme immunoassay
T2 sequence (whole entry): T1 sequence (P05979 whole entry)
How it was run: (§2)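 Enzyme (ovine COX-1) with heme in buffer containing 2 mM phenol was preincubated with the test compound for 5 min at 37 °C, then given arachidonic acid for 2 min before quenching with 1 M HCl. Products were reduced with stannous chloride and measured by competitive PG-tracer EIA at 410 nm. Percent inhibition was calculated against control incubations.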

[8] = target: T2, Prostaglandin G/H synthase 1 (Ovis aries); assay: Inhibition of ovine COX1 assessed as PGF2alpha production from PGH2 at 100 uM after 5 mins by enzyme immunoassay; how it was run: as §2

Row | Compound | IC50 [6] [µM] | inhibition [7] [%] | inhibition [8] [%] | inhibition in vivo at 200 mg/kg (Rattus norvegicus [1]) [%] | inhibition in vivo at 100 mg/kg (Rattus norvegicus [2]) [%] | inhibition in vivo at 200 mg/kg (Rattus norvegicus [3]) [%] | inhibition in vivo at 100 mg/kg (Rattus norvegicus [4]) [%] | ED50 (Rattus norvegicus [5]) [mg/kg] | inhibition (Rattus norvegicus [1]) | inhibition (Rattus norvegicus [3])
1 | O=C(/C(=N\Nc1ccc([N+](=O)[O-])cc1)C(=O)C(F)(F)F)c1ccc(Cl)cc1 | > 50 | 31 | 25 | 35.8 | 0 | 57.3 | 17.9 | 170 | – | –
2 | COc1ccc(N/N=C(\C(=O)c2ccc(Cl)cc2)C(=O)C(F)(F)F)cc1 | > 50 | 31 | 25 | 27.6 | 0 | 42.2 | 3.8 | 240 | – | –
3 | O=Cc1c(C(F)(F)F)nn(-c2ccccc2)c1-c1ccc(Cl)cc1 | > 50 | – | – | 75 | 24.1 | 59.1 | 40.3 | 190 | – | –
4 | FC(F)(F)C1=NN=C(c2ccc(Cl)cc2)/C1=N/Nc1ccc(Br)cc1 | > 50 | – | – | 26.3 | 17.5 | 52.1 | 31.3 | 180 | – | –
5 | O=C(/C(=N\Nc1ccc(Cl)cc1)C(=O)C(F)(F)F)c1ccc(Cl)cc1 | > 50 | – | – | 26.7 | – | 35.2 | – | – | – | –
6 | O=C1CCCC/C1=C\c1c(C(F)(F)F)nn(-c2ccccc2)c1-c1ccc(Cl)cc1 | > 50 | – | – | 33.7 | – | 23.9 | – | – | – | –
7 | O=C(O)Cc1ccccc1Nc1c(Cl)cccc1Cl [DICLOFENAC SODIUM] | – | – | – | – | 88.5 | – | 89.5 | – | – | –
8 | O=C(/C=C/c1c(C(F)(F)F)nn(-c2ccccc2)c1-c1ccc(Cl)cc1)c1ccc(Cl)cc1 | > 50 | – | – | 1.5 | – | 4.4 | – | – | – | –
9 | FC(F)(F)C1=NN=C(c2ccc(Cl)cc2)/C1=N/Nc1cc(C(F)(F)F)cc(C(F)(F)F)c1 | > 50 | – | – | 40.8 | 3.4 | 28.8 | 17.3 | – | – | –
10 | COc1ccc(N/N=C2/C(c3ccc(Cl)cc3)=NN=C2C(F)(F)F)cc1 | > 50 | – | – | – | – | – | – | – | inactive | inactive

Continued, in another order:

Row | IC50 [6] [µM] | inhibition [7] [%] | inhibition [8] [%] | Compound | inhibition in vivo at 200 mg/kg (Rattus norvegicus [1]) [%] | inhibition in vivo at 100 mg/kg (Rattus norvegicus [2]) [%] | inhibition in vivo at 200 mg/kg (Rattus norvegicus [3]) [%] | inhibition in vivo at 100 mg/kg (Rattus norvegicus [4]) [%] | ED50 (Rattus norvegicus [5]) [mg/kg] | inhibition (Rattus norvegicus [1]) | inhibition (Rattus norvegicus [3])
11 | > 50 | – | – | O=C1CCC/C1=C\c1c(C(F)(F)F)nn(-c2ccccc2)c1-c1ccc(Cl)cc1 | 80.7 | 37 | 82 | 67 | 118 | – | –
12 | > 50 | – | – | FC(F)(F)C1=NN=C(c2ccc(Cl)cc2)/C1=N/Nc1ccc(Cl)cc1 | 8.1 | – | 9.1 | – | – | – | –
13 | > 50 | – | – | O=C(/C=C/c1c(C(F)(F)F)nn(-c2ccccc2)c1-c1ccc(Cl)cc1)c1ccccc1 | 1.8 | – | 2.6 | – | – | – | –
14 | > 50 | – | – | FC(F)(F)C1=NN=C(c2ccc(Cl)cc2)/C1=N/Nc1ccccc1Cl | 38.4 | – | 15.1 | – | – | – | –
15 | > 50 | – | – | CN1CCC(=O)/C(=C/c2c(C(F)(F)F)nn(-c3ccccc3)c2-c2ccc(Cl)cc2)C1 | 6.7 | – | 20.3 | – | – | – | –
16 | > 50 | 31 | 25 | O=C(/C(=N\Nc1ccccc1Cl)C(=O)C(F)(F)F)c1ccc(Cl)cc1 | 47.1 | 0 | 41.7 | 19.3 | 260 | – | –
17 | > 50 | – | – | CCN1CCC(=O)/C(=C/c2c(C(F)(F)F)nn(-c3ccccc3)c2-c2ccc(Cl)cc2)C1 | 80 | 41 | 89.7 | 64 | 120 | – | –
18 | > 50 | – | – | O=C(/C(=N\Nc1ccc(Br)cc1)C(=O)C(F)(F)F)c1ccc(Cl)cc1 | 35 | 0 | 33.8 | 13.9 | 280 | – | –
19 | > 50 | – | – | O=C(/C(=N\Nc1cc(C(F)(F)F)cc(C(F)(F)F)c1)C(=O)C(F)(F)F)c1ccc(Cl)cc1 | 80 | 33 | 88.4 | 59 | 112 | – | –
20 | > 50 | – | – | O=[N+]([O-])c1ccc(N/N=C2/C(c3ccc(Cl)cc3)=NN=C2C(F)(F)F)cc1 | 4 | – | 7 | – | – | – | –
